Here are results for twelve compounds from ChEMBL document CHEMBL1268956, “3-Urea-1-(phenylmethyl)-pyridones as novel, potent, and selective EP3 receptor antagonists” (Bioorg Med Chem Lett, 2010).

In data set [1] the target is Prostaglandin F2-alpha receptor (Homo sapiens, UniProt P43088). Put plainly: Displacement of radioligand from human FP receptor.
In a further data set the target is T1, Cytochrome P450 1A2 (Homo sapiens, UniProt P05177).
T1 sequence (P05177 whole entry): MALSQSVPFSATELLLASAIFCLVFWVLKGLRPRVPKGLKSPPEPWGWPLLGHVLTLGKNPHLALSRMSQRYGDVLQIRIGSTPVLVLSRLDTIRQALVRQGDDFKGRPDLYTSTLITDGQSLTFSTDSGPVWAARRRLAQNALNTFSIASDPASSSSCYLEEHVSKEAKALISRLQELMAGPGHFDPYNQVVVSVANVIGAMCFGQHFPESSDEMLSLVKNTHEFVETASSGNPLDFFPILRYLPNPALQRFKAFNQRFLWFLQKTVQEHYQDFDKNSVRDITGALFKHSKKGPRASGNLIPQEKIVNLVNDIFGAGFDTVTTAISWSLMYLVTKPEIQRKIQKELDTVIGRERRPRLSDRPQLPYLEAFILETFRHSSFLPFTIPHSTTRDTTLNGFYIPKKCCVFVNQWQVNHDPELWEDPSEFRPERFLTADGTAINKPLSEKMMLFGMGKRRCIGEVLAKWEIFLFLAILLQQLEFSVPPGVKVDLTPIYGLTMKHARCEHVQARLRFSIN
The data set is described as follows: Inhibition of CYP1A2. Format: ADME.

Data set [2] concerns the target Prostaglandin E2 receptor EP4 subtype (Homo sapiens, UniProt P35408). Put plainly: Displacement of radioligand from human EP4 receptor.
Data set [3] deals with Prostaglandin D2 receptor (Homo sapiens) (UniProt Q13258). Put plainly: Displacement of radioligand from human DP receptor.
Data set [4] deals with Prostaglandin E2 receptor EP2 subtype (Homo sapiens, UniProt P43116). Put plainly: Displacement of radioligand from human EP2 receptor.
Data set [5] deals with Prostaglandin G/H synthase 1 (Homo sapiens, UniProt P23219). The data set is described as follows: Inhibition of human COX1 in human whole blood by ELISA. Type of data set: tissue-based. An outline of the steps: (§1)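 Human whole blood; COX1 and COX2 inhibition read out in ELISA format.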
(In general: In an ELISA, binding on a coated surface is turned into a signal by an enzyme label.)

The next data set has as its target T2, Thromboxane A2 receptor (Homo sapiens, UniProt P21731).
T2 sequence (P21731 whole entry): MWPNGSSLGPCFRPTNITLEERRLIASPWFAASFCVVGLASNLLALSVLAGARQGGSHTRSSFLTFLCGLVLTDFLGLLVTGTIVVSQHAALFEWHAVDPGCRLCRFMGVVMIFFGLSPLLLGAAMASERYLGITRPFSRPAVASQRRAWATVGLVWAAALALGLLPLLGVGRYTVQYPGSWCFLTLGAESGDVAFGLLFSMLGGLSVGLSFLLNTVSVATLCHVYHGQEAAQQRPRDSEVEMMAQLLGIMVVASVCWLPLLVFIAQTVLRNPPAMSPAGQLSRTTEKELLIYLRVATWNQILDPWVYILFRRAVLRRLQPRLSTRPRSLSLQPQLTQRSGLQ
The data set is described as follows: Displacement of radioligand from human TP receptor.

Data set [6] deals with T3, Prostaglandin E2 receptor EP3 subtype (Rattus norvegicus, UniProt P34980).
T3 sequence (P34980 whole entry): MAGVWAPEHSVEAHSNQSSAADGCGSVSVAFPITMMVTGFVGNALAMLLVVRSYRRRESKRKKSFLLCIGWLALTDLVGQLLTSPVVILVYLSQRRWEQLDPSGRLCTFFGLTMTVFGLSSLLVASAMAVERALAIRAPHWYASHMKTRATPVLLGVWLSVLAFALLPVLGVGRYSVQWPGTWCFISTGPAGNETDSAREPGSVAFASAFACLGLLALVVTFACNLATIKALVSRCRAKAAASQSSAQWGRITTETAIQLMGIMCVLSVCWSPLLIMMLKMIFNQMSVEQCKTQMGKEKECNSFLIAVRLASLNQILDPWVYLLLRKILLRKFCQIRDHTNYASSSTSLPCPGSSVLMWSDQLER
Put plainly: Inhibition of rat EP3 receptor.

Data set [7] addresses T4, Prostaglandin E2 receptor EP3 subtype (Homo sapiens, UniProt P43115).
T4 sequence (P43115 whole entry): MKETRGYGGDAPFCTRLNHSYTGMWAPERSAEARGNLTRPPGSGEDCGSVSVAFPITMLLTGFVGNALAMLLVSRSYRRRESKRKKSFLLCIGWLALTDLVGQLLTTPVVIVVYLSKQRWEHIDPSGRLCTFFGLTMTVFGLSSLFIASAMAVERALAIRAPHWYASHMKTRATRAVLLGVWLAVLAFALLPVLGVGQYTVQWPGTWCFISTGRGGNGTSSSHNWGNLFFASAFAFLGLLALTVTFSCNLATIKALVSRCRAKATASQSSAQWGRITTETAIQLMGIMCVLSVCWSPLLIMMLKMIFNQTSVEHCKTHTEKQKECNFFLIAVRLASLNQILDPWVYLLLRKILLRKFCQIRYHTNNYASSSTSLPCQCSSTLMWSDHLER
The data set is described as follows: Antagonist activity at human EP3 receptor expressed in human U2OS cells assessed as inhibition of PGE2-induced intracellular calcium mobilization by FLIPR assay. Type of data set: functional, cell-based. In general terms: Calcium assays in cells follow changes in intracellular calcium, usually with a dye or a luminescent sensor.

Data set [8] concerns the target T5, Prostaglandin E2 receptor EP1 subtype (Homo sapiens, UniProt P34995).
T5 sequence (P34995 whole entry): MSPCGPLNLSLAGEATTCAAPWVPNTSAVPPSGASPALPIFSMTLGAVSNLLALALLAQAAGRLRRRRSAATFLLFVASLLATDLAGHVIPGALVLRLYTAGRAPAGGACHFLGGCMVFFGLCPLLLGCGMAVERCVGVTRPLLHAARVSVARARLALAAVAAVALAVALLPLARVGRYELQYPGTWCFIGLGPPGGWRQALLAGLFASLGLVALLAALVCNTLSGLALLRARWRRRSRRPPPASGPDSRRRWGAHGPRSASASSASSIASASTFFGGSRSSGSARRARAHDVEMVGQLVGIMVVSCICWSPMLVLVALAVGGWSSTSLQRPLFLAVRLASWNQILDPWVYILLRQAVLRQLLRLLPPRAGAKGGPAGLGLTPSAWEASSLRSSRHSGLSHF
The data set is described as follows: Displacement of radioligand from human EP1 receptor.

In data set [9] the target is T6, Prostaglandin G/H synthase 2 (Homo sapiens, UniProt P35354).
T6 sequence (P35354 whole entry): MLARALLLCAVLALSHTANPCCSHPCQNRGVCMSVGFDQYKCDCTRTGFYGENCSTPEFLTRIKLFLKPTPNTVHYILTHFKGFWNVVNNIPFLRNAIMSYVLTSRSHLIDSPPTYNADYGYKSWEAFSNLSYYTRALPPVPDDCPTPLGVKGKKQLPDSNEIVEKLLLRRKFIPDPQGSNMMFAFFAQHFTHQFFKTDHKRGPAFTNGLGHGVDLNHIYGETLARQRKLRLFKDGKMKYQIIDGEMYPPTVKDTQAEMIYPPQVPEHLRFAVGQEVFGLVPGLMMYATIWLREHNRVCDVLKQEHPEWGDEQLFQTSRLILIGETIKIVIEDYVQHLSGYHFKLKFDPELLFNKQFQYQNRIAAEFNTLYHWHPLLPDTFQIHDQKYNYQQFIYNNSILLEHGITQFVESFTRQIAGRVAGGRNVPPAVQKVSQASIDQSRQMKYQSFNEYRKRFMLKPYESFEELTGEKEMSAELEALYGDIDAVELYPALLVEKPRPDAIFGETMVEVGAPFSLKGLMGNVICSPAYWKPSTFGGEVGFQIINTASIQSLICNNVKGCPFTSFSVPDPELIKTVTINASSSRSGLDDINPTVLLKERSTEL
Put plainly: Inhibition of human COX2 in human whole blood by ELISA. Format: tissue-based. In outline:
as §1

Data set [10] in a line: Oral bioavailability in rat blood at 1.2 mg/kg, iv and 2 mg/kg, po. Type of data set: ADME, organism-based. In outline: (§2)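 Rats dosed at 1.2 mg/kg iv and 2.0 mg/kg po. Blood clearance, half-life, steady-state volume of distribution and oral bioavailability derived from the iv and po arms.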
Data set [11] in a line: Half life in rat blood at 1.2 mg/kg, iv and 2 mg/kg, po. Format: ADME, organism-based. An outline of the steps:
as §2

Data set [12] can be described thus: Volume of distribution at steady state in rat blood at 1.2 mg/kg, iv and 2 mg/kg, po. Format: ADME, organism-based. To be noted: read-out: Vdss. An outline of the steps: as §2
Data set [13] can be described thus: Permeability across artificial membrane. Format: ADME. To be noted: PAMPA; read-out: permeability. (In general: The PAMPA barrier holds no transporters, so it reflects passive diffusion.)
The nature of data set [14]: Clearance in rat blood at 1.2 mg/kg, iv and 2 mg/kg, po. Type of data set: ADME, organism-based. An outline of the steps: as §2
The target in the next data set is Cytochrome P450 3A4 (Homo sapiens, UniProt P08684). Put plainly: Inhibition of CYP3A4. Type of data set: ADME.
The next data set addresses Cytochrome P450 2C19 (Homo sapiens, UniProt P33261). The data set is described as follows: Inhibition of CYP2C19. Type of data set: ADME.
For a further data set, the target named is Cytochrome P450 2C9 (Homo sapiens, UniProt P11712). Put plainly: Inhibition of CYP2C9. Type of data set: ADME.
The target in the next data set is Cytochrome P450 2D6 (Homo sapiens, UniProt P10635). Put plainly: Inhibition of CYP2D6. Format: ADME.
Chain of Cytochrome P450 2D6 (P10635 whole entry): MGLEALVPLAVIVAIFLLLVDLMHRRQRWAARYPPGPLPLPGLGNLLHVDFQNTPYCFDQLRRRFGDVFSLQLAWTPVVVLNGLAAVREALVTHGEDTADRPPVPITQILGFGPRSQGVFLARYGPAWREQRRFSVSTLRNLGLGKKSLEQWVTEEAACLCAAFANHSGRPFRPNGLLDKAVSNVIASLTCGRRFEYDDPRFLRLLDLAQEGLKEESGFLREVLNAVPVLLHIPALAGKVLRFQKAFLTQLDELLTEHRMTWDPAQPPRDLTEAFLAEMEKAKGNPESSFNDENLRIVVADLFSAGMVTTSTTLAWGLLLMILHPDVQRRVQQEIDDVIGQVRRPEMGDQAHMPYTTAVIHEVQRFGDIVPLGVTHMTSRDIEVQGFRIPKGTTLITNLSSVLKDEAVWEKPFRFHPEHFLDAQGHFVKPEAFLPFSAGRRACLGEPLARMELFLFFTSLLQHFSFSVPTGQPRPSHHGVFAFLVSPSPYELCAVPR

Chain of Prostaglandin G/H synthase 1 (P23219 whole entry): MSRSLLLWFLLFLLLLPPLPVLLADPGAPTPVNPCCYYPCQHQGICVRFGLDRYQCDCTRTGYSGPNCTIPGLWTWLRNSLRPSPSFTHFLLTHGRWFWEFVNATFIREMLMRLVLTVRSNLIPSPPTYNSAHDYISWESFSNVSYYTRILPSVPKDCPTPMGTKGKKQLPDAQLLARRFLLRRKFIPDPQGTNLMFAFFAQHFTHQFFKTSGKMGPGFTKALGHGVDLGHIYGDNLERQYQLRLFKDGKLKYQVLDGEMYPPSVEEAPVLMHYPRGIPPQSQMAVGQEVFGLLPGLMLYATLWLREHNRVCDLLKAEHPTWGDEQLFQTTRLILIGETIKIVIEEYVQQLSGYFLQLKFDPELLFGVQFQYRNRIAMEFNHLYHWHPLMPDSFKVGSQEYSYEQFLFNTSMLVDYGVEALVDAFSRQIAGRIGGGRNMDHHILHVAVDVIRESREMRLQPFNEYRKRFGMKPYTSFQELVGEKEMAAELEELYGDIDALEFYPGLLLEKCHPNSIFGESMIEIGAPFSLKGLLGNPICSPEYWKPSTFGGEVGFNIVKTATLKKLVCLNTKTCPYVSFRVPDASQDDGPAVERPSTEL
Chain of Prostaglandin F2-alpha receptor (P43088 whole entry): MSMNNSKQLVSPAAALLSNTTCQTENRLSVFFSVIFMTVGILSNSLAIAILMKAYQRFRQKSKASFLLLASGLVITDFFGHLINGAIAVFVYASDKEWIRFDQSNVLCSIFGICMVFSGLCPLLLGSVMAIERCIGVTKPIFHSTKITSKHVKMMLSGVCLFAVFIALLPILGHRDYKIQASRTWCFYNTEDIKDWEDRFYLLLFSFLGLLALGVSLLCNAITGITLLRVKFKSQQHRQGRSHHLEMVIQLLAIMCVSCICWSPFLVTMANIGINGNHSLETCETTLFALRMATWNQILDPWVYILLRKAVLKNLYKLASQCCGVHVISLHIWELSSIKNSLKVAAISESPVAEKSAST
Chain of Prostaglandin D2 receptor (Homo sapiens) (Q13258 whole entry, looked up): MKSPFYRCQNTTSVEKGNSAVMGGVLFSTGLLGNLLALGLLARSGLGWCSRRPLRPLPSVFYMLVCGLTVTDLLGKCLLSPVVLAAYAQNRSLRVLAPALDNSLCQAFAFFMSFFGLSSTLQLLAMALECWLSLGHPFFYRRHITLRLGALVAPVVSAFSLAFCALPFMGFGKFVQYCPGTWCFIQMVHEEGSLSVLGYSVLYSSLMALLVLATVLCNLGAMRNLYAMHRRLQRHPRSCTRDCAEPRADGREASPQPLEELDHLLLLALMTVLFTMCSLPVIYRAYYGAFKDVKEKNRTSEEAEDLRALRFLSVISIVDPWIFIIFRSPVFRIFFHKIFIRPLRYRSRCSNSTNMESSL
Chain of Cytochrome P450 3A4 (P08684 whole entry): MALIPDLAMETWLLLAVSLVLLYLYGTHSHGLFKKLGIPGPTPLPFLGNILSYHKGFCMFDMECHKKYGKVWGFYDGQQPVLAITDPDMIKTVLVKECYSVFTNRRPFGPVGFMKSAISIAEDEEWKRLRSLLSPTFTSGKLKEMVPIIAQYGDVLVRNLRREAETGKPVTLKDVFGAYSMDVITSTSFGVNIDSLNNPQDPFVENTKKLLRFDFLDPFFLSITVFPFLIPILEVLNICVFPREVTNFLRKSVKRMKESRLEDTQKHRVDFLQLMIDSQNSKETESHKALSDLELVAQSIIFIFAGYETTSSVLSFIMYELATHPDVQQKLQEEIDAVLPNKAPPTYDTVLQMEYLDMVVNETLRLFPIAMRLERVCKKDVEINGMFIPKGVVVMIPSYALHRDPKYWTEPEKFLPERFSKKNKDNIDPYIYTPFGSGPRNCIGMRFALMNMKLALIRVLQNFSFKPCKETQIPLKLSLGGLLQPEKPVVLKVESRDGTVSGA
Chain of Cytochrome P450 2C9 (P11712 whole entry): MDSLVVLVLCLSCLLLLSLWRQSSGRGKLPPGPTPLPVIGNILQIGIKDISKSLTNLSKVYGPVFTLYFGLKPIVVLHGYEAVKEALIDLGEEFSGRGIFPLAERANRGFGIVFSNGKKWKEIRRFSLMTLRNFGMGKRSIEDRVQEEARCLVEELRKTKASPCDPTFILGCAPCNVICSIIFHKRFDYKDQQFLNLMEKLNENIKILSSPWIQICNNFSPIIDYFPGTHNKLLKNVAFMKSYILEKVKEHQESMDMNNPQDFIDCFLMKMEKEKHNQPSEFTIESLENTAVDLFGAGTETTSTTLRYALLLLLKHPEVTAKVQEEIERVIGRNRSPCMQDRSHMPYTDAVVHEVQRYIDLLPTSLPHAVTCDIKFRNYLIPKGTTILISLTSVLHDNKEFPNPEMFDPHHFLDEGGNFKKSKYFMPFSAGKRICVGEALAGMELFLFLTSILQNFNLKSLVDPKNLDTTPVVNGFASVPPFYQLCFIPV
Chain of Cytochrome P450 2C19 (P33261 whole entry): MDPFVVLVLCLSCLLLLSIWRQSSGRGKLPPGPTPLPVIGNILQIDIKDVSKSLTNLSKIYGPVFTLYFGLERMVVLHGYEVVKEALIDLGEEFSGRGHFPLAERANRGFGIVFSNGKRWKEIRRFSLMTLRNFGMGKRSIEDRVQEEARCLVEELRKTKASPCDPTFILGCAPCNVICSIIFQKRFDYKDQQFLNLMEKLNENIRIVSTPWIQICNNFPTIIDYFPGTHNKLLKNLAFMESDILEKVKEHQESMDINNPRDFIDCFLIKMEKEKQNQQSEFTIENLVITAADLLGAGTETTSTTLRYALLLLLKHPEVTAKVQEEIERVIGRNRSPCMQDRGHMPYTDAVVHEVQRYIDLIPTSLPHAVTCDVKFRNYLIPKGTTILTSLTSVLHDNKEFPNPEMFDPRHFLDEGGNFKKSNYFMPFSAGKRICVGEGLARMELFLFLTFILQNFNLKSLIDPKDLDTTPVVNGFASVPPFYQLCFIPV
Chain of Prostaglandin E2 receptor EP2 subtype (P43116 whole entry): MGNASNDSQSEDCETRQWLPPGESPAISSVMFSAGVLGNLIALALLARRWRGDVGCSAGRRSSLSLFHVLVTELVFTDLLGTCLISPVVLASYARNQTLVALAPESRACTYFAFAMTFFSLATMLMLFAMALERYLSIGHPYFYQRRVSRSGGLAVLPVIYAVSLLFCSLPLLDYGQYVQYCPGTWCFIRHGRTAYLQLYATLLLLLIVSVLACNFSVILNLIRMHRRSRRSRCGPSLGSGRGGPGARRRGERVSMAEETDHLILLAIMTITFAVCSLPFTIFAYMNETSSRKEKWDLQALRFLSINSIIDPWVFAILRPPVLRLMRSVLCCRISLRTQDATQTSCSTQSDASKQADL
Chain of Prostaglandin E2 receptor EP4 subtype (P35408 whole entry): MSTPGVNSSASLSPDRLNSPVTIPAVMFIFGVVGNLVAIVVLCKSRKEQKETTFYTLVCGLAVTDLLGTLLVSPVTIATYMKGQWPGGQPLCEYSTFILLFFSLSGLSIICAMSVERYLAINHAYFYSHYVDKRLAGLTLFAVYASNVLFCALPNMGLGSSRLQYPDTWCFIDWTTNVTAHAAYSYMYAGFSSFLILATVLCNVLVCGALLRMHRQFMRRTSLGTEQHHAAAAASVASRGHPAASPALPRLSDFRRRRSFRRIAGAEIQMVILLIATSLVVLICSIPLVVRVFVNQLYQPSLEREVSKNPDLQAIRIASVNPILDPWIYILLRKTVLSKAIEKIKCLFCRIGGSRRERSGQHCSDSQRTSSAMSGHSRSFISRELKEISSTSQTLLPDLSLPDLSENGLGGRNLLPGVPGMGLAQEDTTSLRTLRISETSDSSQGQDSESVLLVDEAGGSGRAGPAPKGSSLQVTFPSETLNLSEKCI

Take `CCc1cccc(NC(=O)Nc2cccn(Cc3ccccc3Cl)c2=O)c1`: the Ki (commonly a measure of affinity in units of concentration, obtained from inhibition or displacement) in data set [1] is over 10000 nM; on Cytochrome P450 1A2, 2000 nM; in data set [2], over 10000 nM; in data set [4] it was over 10000 nM; in [5], over 100000 nM; on Thromboxane A2 receptor, over 10000 nM. In addition, the Ki in data set [6] is 158 nM; in [7], 50.1 nM; in data set [8], over 10000 nM; in data set [9] it was over 100000 nM. The pKi (commonly the negative decadic logarithm of the Ki, by convention in mol/L) in data set [3] is given as under 5.

With `COc1cccc(NC(=O)Nc2cccn(Cc3ccccc3Cl)c2=O)c1`, the bioavailability (in general, dose-corrected exposure relative to a reference, in per cent) in data set [10] came out at 27%. For the same compound, the half-life (usually the time in which the quantity being followed falls by half) in data set [11] is 1.3 h. Moreover, the Vd in data set [12] was 3.4 L/kg. The Papp in [13] came to 55 ×10⁻⁶ cm/s. This compound registered a clearance in [14] of 24 mL/min/kg. Moreover, in data set [7], the Ki was 158 nM.

Regarding `COc1cccc(NC(=O)Nc2cc(C)cn(Cc3ccccc3Cl)c2=O)c1`, the Ki in [7] is 1260 nM.

In the case of `CCc1cccc(NC(=O)Nc2cc(C)cn(Cc3ccccc3Cl)c2=O)c1`, in data set [7], the Ki was 200 nM.

Regarding `CCc1cccc(NC(=O)Nc2cc(Cl)cn(Cc3ccccc3Cl)c2=O)c1`, in [7], the Ki was 501 nM.

For `COc1cccc(NC(=O)Nc2ccc(C)n(Cc3ccccc3Cl)c2=O)c1`, the Ki in [7] is 1260 nM.

Consider `CCc1cccc(NC(=O)Nc2ccc(C)n(Cc3ccccc3Cl)c2=O)c1`, for which, in data set [7], the Ki was 126 nM.

As for `CCc1cccc(NC(=O)Nc2cccn(Cc3cccc(C(F)(F)F)c3)c2=O)c1`, the Ki in data set [7] was 200 nM.

As to `CCc1cccc(NC(=O)Nc2cccn(Cc3ccc(F)cc3Cl)c2=O)c1`, in [7], the inhibitory constant (Ki) is 126 nM.

Take `CCc1cccc(NC(=O)Nc2cccn(Cc3ccccc3F)c2=O)c1`: in data set [7], the Ki was 100 nM.

Consider `COc1cccc(NC(=O)Nc2cccn(Cc3c(F)cccc3Cl)c2=O)c1`, for which the IC50 (as a rule, the point on the concentration scale where inhibition reaches its midpoint) is over 25000 nM on Cytochrome P450 3A4, 4500 nM against Cytochrome P450 2C19, 3700 nM on Cytochrome P450 2C9 and over 25000 nM against Cytochrome P450 2D6. Further, the Papp in data set [13] amounted to 22 ×10⁻⁶ cm/s. In addition, the Ki in data set [7] was 25.1 nM.

Take `CCc1cccc(NC(=O)Nc2cccn(Cc3c(F)cccc3Cl)c2=O)c1`: the Ki in data set [7] was 6.31 nM.
